Target: T1, Carboxypeptidase G2 (Pseudomonas aeruginosa (strain ATCC 15692 / DSM 22644 / CIP 104116 / JCM 14847 / LMG 12228 / 1C / PRS 101 / PAO1), UniProt Q9I056)
T1 sequence (Q9I056 whole entry): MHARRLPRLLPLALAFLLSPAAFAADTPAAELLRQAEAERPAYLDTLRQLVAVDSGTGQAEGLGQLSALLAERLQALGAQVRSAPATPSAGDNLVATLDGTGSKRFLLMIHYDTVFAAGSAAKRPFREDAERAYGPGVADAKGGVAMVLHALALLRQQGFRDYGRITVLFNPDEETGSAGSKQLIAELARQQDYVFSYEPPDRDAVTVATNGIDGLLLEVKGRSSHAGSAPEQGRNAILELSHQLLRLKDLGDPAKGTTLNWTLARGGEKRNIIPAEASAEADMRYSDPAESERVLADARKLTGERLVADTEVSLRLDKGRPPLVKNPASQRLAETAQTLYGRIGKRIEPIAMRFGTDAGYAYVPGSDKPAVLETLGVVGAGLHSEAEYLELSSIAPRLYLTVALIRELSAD
Assay: Inhibitory activity against bacterial carboxypeptidase G2 by Dixon plot assay
Outline: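 Bacterial CPG2 (10 μL stock, 0.1 U) started with 990 μL methotrexate solutions at several concentrations plus inhibitor 0–3.0 μM, in 0.1 M Tris-HCl pH 7.3 with 0.1 mM ZnCl2, 37 °C. Initial rate of absorbance decrease at 320 nm (methotrexate ε 8300). Apparent Ki read from Dixon plot of 1/V against inhibitor concentration.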

Ki [µM] | SMILES
0.3 | COc1ccc(SC(=O)N[C@H](CCC(=O)O)C(=O)O)cc1 [(R)-2-(4-Methoxy-phenylsulfanylcarbonylamino)-pentanedioic acid]
1.07 | COc1cccc(SC(=O)NC(CCC(=O)O)C(=O)O)c1 (stereo unspecified) [2-(3-Methoxy-phenylsulfanylcarbonylamino)-pentanedioic acid]
2.5 | Nc1cccc(SC(=O)NC(CCC(=O)O)C(=O)O)c1 (stereo unspecified) [2-(3-Amino-phenylsulfanylcarbonylamino)-pentanedioic acid]
1.05 | Cc1ccc(SC(=O)NC(CCC(=O)O)C(=O)O)cc1 (stereo unspecified) [2-p-Tolylsulfanylcarbonylamino-pentanedioic acid]
165 | O=C(O)CCC(NC(=O)Sc1cc[n+]([O-])cc1)C(=O)O (stereo unspecified) [2-(1-Oxy-pyridin-4-ylsulfanylcarbonylamino)-pentanedioic acid]
5.8 | Nc1ccc(SC(=O)NC(CCC(=O)O)C(=O)O)cc1 (stereo unspecified) [2-(4-Amino-phenylsulfanylcarbonylamino)-pentanedioic acid]
